Here are results for 33 compounds from ChEMBL document CHEMBL1126322, “Renin inhibitors containing alpha-heteroatom amino acids as P2 residues” (J Med Chem, 1992).

pIC50: −log10 of the molar value.

Experiment [1] is described as follows: Inhibitory activity against monkey renin in vitro.
For experiment [2], the target named is T1, Cathepsin D (Bos taurus, UniProt P80209).
T1 sequence (P80209 whole entry): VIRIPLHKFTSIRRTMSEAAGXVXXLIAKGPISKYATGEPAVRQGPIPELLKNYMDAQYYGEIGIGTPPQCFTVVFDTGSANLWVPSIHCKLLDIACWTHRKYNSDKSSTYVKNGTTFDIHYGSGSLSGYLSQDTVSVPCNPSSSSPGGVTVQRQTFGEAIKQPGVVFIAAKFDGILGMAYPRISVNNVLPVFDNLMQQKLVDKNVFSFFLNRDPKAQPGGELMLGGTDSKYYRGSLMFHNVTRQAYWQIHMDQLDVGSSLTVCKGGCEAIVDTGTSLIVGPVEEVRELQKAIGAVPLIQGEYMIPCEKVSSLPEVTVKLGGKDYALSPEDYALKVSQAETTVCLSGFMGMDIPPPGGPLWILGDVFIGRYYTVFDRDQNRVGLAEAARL
As to the kind of experiment: Inhibitory activity against bovine cathepsin D. The method in brief:
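Bovine cathepsin D activity measured in duplicate as hydrolysis of bovine hemoglobin at pH 3.2 and 37 °C, read as net absorbance at 280 nm. Percent inhibition at six inhibitor concentrations; IC50 by nonlinear regression.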

Experiment [3] has as its system Monkey. The experiment is described as follows: Effect of compound on blood pressure in conscious, salt-depleted, normotensive, cynomolgus monkeys after oral administration of 30 mg/kg dose at 1 hour. The format is functional, Cercopithecidae.
The subject of experiment [4] is Monkey. The experiment is described as follows: Effect of compound on blood pressure in conscious, salt-depleted, normotensive, cynomolgus monkeys after oral administration of 30 mg/kg dose at 2 hours. In kind it is functional, Cercopithecidae.
Experiment [5] relates to Monkey. The experiment is described as follows: Effect of compound on blood pressure in conscious, salt-depleted, normotensive, cynomolgus monkeys after oral administration of 30 mg/kg dose at 3 hours. In kind it is functional, Cercopithecidae.
The species named for experiment [6] is Bos taurus. As to the kind of experiment: Selectivity ratio towards cathepsin D over renin. A digest of the protocol:
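Ratio of cathepsin D IC50 to monkey plasma renin IC50. […] Cathepsin D IC50 from bovine hemoglobin hydrolysis at pH 3.2, 37 °C, A280.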

Consider `CC[C@H](C)CNC(=O)C[C@H](O)[C@H](CC(C)C)NC(=O)C(N)NC(=O)C(Cc1cccc2ccccc12)Cc1cccc2ccccc12` (stereo in doubt; 32), for which the pIC50 in experiment [1] is 6.00.

In turn, `CCNC(NC(=O)C(Cc1cccc2ccccc12)Cc1cccc2ccccc12)C(=O)N[C@@H](CC(C)C)[C@@H](O)CC(=O)NC[C@@H](C)CC` (stereo in doubt; 34) showed a negative-log IC50 (pIC50) in experiment [1] of 6.68.

As to `CCOC(NC(=O)C(Cc1cccc2ccccc12)Cc1cccc2ccccc12)C(=O)N[C@@H](CC(C)C)[C@@H](O)CC(=O)NC[C@@H](C)CC` (stereo in doubt; 21), the pIC50 in experiment [1] was 7.59.

As to `C=CCN(C)C(NC(=O)[C@H](Cc1ccccc1)NC(=O)OC(C)(C)C)C(=O)N[C@@H](CC1CCCCC1)[C@@H](O)[C@@H](O)CC(C)C` (stereo partly specified), the pIC50 in experiment [2] was 7.22.

As for `CCCOC(NC(=O)[C@H](Cc1ccccc1)NS(=O)(=O)N1CCOCC1)C(=O)N[C@@H](CC1CCCCC1)[C@@H](O)C(F)(F)C(=O)NCCN1CCOCC1` (stereo partly specified), the “Change in BP” value in experiment [3] was 3 mmHg; in experiment [4] it was -1 mmHg; in experiment [5] it was -3 mmHg. Besides, the pIC50 in experiment [2] is 6.16.

The compound `CCOC(NC(=O)C(Cc1cccc2ccccc12)Cc1cccc2ccccc12)C(=O)N[C@@H](CC(C)C)[C@@H](O)CC(=O)NC[C@@H](C)CC` (stereo in doubt; 22) had a pIC50 in experiment [1] of less than 6.00.

`CCOC(NC(=O)[C@H](Cc1ccccc1)NS(=O)(=O)N1CCOCC1)C(=O)N[C@@H](CC1CCCCC1)[C@@H](O)CC(=O)NCCN1CCOCC1` (stereo partly specified) showed a pIC50 in experiment [2] of less than 5.00.

In turn, `CC[C@H](C)CNC(=O)C[C@H](O)[C@H](CC(C)C)NC(=O)C(NC(=O)C(Cc1cccc2ccccc12)Cc1cccc2ccccc12)S(C)(=O)=O` (stereo partly specified) showed a negative-log IC50 (pIC50) in experiment [1] of less than 6.00.

On to `CC[C@H](C)CNC(=O)C[C@H](O)[C@H](CC(C)C)NC(=O)C(NC(C)=O)NC(=O)C(Cc1cccc2ccccc12)Cc1cccc2ccccc12` (stereo partly specified), for which the pIC50 in experiment [1] is 6.03.

On to `C=CCSC(NC(=O)[C@H](Cc1ccccc1)NS(=O)(=O)N1CCOCC1)C(=O)N[C@@H](CC1CCCCC1)[C@@H](O)CC(=O)NCCN1CCOCC1` (stereo partly specified), for which the “Change in BP” value in experiment [3] is -3 mmHg; in experiment [4], -7 mmHg; in experiment [5], -6 mmHg. Besides, the pIC50 in experiment [2] is 8.00; in experiment [1], 8.82. In experiment [6], the Selectivity worked out at 6.7.

Turning to `O=C(C[C@H](O)[C@H](CC1CCCCC1)NC(=O)C(Cc1cnc[nH]1)NC(=O)[C@H](Cc1ccccc1)NS(=O)(=O)N1CCOCC1)NCCN1CCOCC1` (stereo partly specified), in experiment [2], the pIC50 was less than 5.00.

For `CC[C@H](C)CNC(=O)C[C@H](O)[C@H](CC(C)C)NC(=O)C(NC(=O)C(Cc1cccc2ccccc12)Cc1cccc2ccccc12)Sc1ccccc1` (stereo partly specified), in experiment [1], the pIC50 was 6.18.

Turning to `C=CCOC(NC(=O)[C@H](Cc1ccccc1)NS(=O)(=O)N1CCOCC1)C(=O)N[C@@H](CC1CCCCC1)[C@@H](O)[C@@H](O)CC(C)C` (stereo partly specified), the pIC50 in experiment [2] was 7.98; in experiment [1] it was 9.66.

Regarding `CC[C@H](C)CNC(=O)C[C@H](O)[C@H](CC(C)C)NC(=O)C(Cc1c[nH]cn1)NC(=O)C(Cc1cccc2ccccc12)Cc1cccc2ccccc12` (stereo partly specified), in experiment [1], the pIC50 was 7.07.

Compound `CC[C@H](C)CNC(=O)C[C@H](O)[C@H](CC(C)C)NC(=O)C(NC(=O)C(Cc1cccc2ccccc12)Cc1cccc2ccccc12)OC` (stereo partly specified) had a pIC50 in experiment [1] of 6.74.

Regarding `CC[C@H](C)CNC(=O)C[C@H](O)[C@H](CC(C)C)NC(=O)C(NC(=O)C(Cc1cccc2ccccc12)Cc1cccc2ccccc12)SC` (stereo partly specified), in experiment [1], the pIC50 was 7.02.

Take `CCNC(NC(=O)C(Cc1cccc2ccccc12)Cc1cccc2ccccc12)C(=O)N[C@@H](CC(C)C)[C@@H](O)CC(=O)NC[C@@H](C)CC` (stereo in doubt; 33): in experiment [1], the negative-log IC50 (pIC50) was less than 6.00.

`CC[C@H](C)CNC(=O)C[C@H](O)[C@H](CC(C)C)NC(=O)C(NC(=O)C(Cc1cccc2ccccc12)Cc1cccc2ccccc12)Oc1ccccc1` (stereo partly specified) had a pIC50 in experiment [1] of 6.20.

Regarding `CC[C@H](C)CNC(=O)C[C@H](O)[C@H](CC(C)C)NC(=O)C(NC(=O)C(Cc1cccc2ccccc12)Cc1cccc2ccccc12)NC(C)C` (stereo in doubt; 36), in experiment [1], the pIC50 was 6.30.

Compound `CC[C@H](C)CNC(=O)C[C@H](O)[C@H](CC(C)C)NC(=O)C(N)NC(=O)C(Cc1cccc2ccccc12)Cc1cccc2ccccc12` (stereo in doubt; 31) had a pIC50 in experiment [1] of less than 6.00.

On to `CC[C@H](C)CNC(=O)C[C@H](O)[C@H](CC(C)C)NC(=O)C(NC(=O)C(Cc1cccc2ccccc12)Cc1cccc2ccccc12)NC(C)C` (stereo in doubt; 35), for which the pIC50 in experiment [1] was less than 6.00.

For the compound `CCCOC(NC(=O)[C@H](Cc1ccccc1)NS(=O)(=O)N1CCOCC1)C(=O)N[C@@H](CC1CCCCC1)[C@@H](O)[C@@H](O)CC(C)C` (stereo partly specified), in experiment [2], the pIC50 was 7.66.

Regarding `CCSC(NC(=O)[C@H](Cc1ccccc1)NC(=O)OC(C)(C)C)C(=O)N[C@@H](CC1CCCCC1)[C@@H](O)[C@@H](O)CC(C)C` (stereo partly specified), the results for the pIC50 in experiment [2] and in experiment [1] were 7.55 and 8.85, respectively. The Selectivity in experiment [6] was 20.1.

Compound `CC[C@H](C)CNC(=O)C[C@H](O)[C@H](CC(C)C)NC(=O)C(NC(=O)C(Cc1cccc2ccccc12)Cc1cccc2ccccc12)[S+](C)[O-]` (stereo partly specified) gave a pIC50 in experiment [1] of 6.21.

As for `C=CCSC(NC(=O)[C@H](Cc1ccccc1)NS(=O)(=O)N1CCOCC1)C(=O)N[C@@H](CC1CCCCC1)[C@@H](O)[C@@H](O)CC(C)C` (stereo partly specified), the pIC50 was 7.71 in experiment [2] and 9.77 in experiment [1]. In experiment [6], the Selectivity was determined as 118.

Turning to `CCCOC(NC(=O)[C@H](Cc1ccccc1)NS(=O)(=O)N1CCOCC1)C(=O)N[C@@H](CC1CCCCC1)C(=O)C(F)(F)C(=O)NCCN1CCOCC1` (stereo partly specified), the “Change in BP” value in experiment [3] was -10 mmHg; in experiment [4] it was -10 mmHg; in experiment [5] it was -9 mmHg. The negative logarithm of the IC50 (pIC50) was 6.88 in experiment [2] and 8.68 in experiment [1]. In addition, in experiment [6], the Selectivity came out at 65.5.

`CC(C)C[C@H](O)[C@H](O)[C@H](CC1CCCCC1)NC(=O)C(NC(=O)[C@H](Cc1ccccc1)NS(=O)(=O)N1CCOCC1)OCC(F)(F)F` (stereo partly specified): the “Change in BP” value was -1 mmHg in experiment [3], -1 mmHg in experiment [4] and -2 mmHg in experiment [5]. The same compound gave a pIC50 in experiment [2] of 7.67.

For the compound `CCOC(NC(=O)[C@H](Cc1ccccc1)NS(=O)(=O)N1CCOCC1)C(=O)N[C@@H](CC1CCCCC1)[C@@H](O)[C@@H](O)CC(C)C` (stereo partly specified), the pIC50 in experiment [2] is 7.85.

Consider `CCSC(NC(=O)[C@H](Cc1ccccc1)NS(=O)(=O)N1CCOCC1)C(=O)N[C@@H](CC1CCCCC1)[C@@H](O)[C@@H](O)CC(C)C` (stereo partly specified), for which the entries for the “Change in BP” value in experiment [3], in experiment [4] and in experiment [5] were -14 mmHg, -12 mmHg and -16 mmHg, respectively. The same compound had a negative logarithm of the IC50 (pIC50) in experiment [2] of 8.00.

Compound `CC(C)C[C@H](O)[C@H](O)[C@H](CC1CCCCC1)NC(=O)C(Cc1cnc[nH]1)NC(=O)[C@H](Cc1ccccc1)NS(=O)(=O)N1CCOCC1` (stereo partly specified) had a pIC50 in experiment [2] of less than 5.00.

As to `C#CCOC(NC(=O)[C@H](Cc1ccccc1)NS(=O)(=O)N1CCOCC1)C(=O)N[C@@H](CC1CCCCC1)[C@@H](O)[C@@H](O)CC(C)C` (stereo partly specified), the pIC50 in experiment [2] was 7.10; in experiment [1], 9.28. The Selectivity in experiment [6] was determined as 154.

In experiment [1], `CC[C@H](C)CNC(=O)C[C@H](O)[C@H](CC(C)C)NC(=O)C(NC(=O)C(Cc1cccc2ccccc12)Cc1cccc2ccccc12)Nc1ccccc1` (stereo partly specified) gave a pIC50 of 6.51.

Take `CC(C)C[C@H](O)[C@H](O)[C@H](CC1CCCCC1)NC(=O)C(NC(=O)[C@H](Cc1ccccc1)NS(=O)(=O)N1CCOCC1)Sc1cccs1` (stereo partly specified): the pIC50 in experiment [2] is 6.33; in experiment [1], 7.89. Also, in experiment [6], the Selectivity was determined as 36.1.
